Data published in ChEMBL document CHEMBL1914438, “Synthesis and biological activity of novel N-cycloalkyl-(cycloalkylaryl)-2-[(3-R-2-oxo-2H-[1,2,4]triazino[2,3-c]quinazoline-6-yl)thio]acetamides” (2011).

How the values were obtained:
Type in all cases: functional
[1] = system: K562; assay: Cytotoxicity against human K562 cells assessed as cell growth at 10^-5 M after 48 hrs by SRB assay; conditions: K562, 48 h, read-out: Activity
Method in brief: (§1)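 NCI 60-cell-line one-dose primary screen: cells inoculated and preincubated 24–48 h, then test agent added at a single 10^-5 M concentration for a further 48 h. Endpoint is sulforhodamine B protein staining read spectrophotometrically. Reported as percent growth relative to untreated control cells.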

[2] = system: SK-MEL-28; assay: Cytotoxicity against human SK-MEL-28 cells assessed as cell growth at 10^-5 M after 48 hrs by SRB assay; conditions: SK-MEL-28, 48 h, read-out: Activity
Method in brief: (§2)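 NCI human tumor cell line panel from nine cancer types. Each line was inoculated and preincubated 24–48 h, then exposed to a single concentration (10^-5 M) for 48 h. Growth was read by sulforhodamine B protein staining, measured spectrophotometrically. Value reported as percent growth of treated cells relative to untreated controls.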

[3] = system: EKVX; assay: Cytotoxicity against human EKVX cells assessed as cell growth at 10^-5 M after 48 hrs by SRB assay; conditions: read-out: Activity; method in brief: as §1
[4] = system: Malme-3M; assay: Growth inhibition of human MALME-3M cells after 48 hrs by SRB assay
Method in brief: (§3)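 NCI panel of about 60 human tumor lines, 48 h continuous exposure at five 10-fold dilutions from 10^-4 to 10^-8 M. SRB protein staining was read as absorbance at time zero, in untreated controls and at each concentration. GI50 is the concentration giving 50% lower net protein increase than controls. TGI is where Ti = Tz, and LC50 is 50% protein loss versus start.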

[5] = system: MCF7; assay: Cytotoxicity against human MCF7 cells assessed as cell growth at 10^-5 M after 48 hrs by SRB assay; conditions: MCF7, 48 h, read-out: Activity; method in brief: as §1
[6] = system: SR; assay: Cytotoxicity against human SR cells assessed as cell growth at 10^-5 M after 48 hrs by SRB assay; conditions: read-out: Activity; method in brief: as §2
[7] = system: PC-3; assay: Cytotoxicity against human PC3 cells assessed as cell growth at 10^-5 M after 48 hrs by SRB assay; conditions: PC-3, 48 h, read-out: Activity; method in brief: as §2
[8] = system: OVCAR-8; assay: Cytotoxicity against human OVCAR8 cells assessed as cell growth at 10^-5 M after 48 hrs by SRB assay; conditions: OVCAR-8, 48 h, read-out: Activity; method in brief: as §2
[9] = system: SR; assay: Growth inhibition of human SR cells after 48 hrs by SRB assay
Method in brief: (§4)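 NCI 60-cell-line human tumor panel. Cells were inoculated and preincubated for 24–48 h, then exposed continuously to compound for 48 h. Primary screen used a single 10^-5 M concentration. Growth was measured by sulforhodamine B protein staining, read spectrophotometrically, and reported as percent growth versus untreated controls. Selected compounds were also run at five 10-fold dilutions (10^-4 to 10^-8 M) to derive GI50 from time-zero-corrected absorbances.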

[10] = system: HOP-92; assay: Growth inhibition of human HOP92 cells after 48 hrs by SRB assay; conditions: HOP-92, 48 h; method in brief: as §3
[11] = Growth inhibition of human Hs 578T cells after 48 hrs by SRB assay; method in brief: as §3
[12] = system: SN12C; assay: Cytotoxicity against human SN12C cells assessed as cell growth at 10^-5 M after 48 hrs by SRB assay; conditions: read-out: Activity; method in brief: as §2
[13] = system: Escherichia coli; assay: Antibacterial activity against Escherichia coli assessed as zone of inhibition at 0.1 mg/mL after 24 hrs by stiff-plate agar-diffusion method; conditions: read-out: DIZ
[14] = system: MDA-MB-231; assay: Growth inhibition of human MDA-MB-231 cells after 48 hrs by SRB assay; conditions: MDA-MB-231, 48 h; method in brief: as §3
[15] = system: Photobacterium leiognathi; assay: Antibacterial activity against Photobacterium leiognathi Sh1 assessed as inhibition of bacterial luminescence at 0.25 mg/mL after 10 mins by bioluminometry-based acute action test; parameters: scale not given: the % may be the effect or the level left
Method in brief: (§5)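 Marine P. leiognathi Sh1 (Azov Sea shrimp isolate) diluted in chloride solution to 10^5 cells/mL; compounds suspended in DMSO mixed with 1 mL bacterial suspension. Acute test: 10 min at 25 °C, then bioluminescence measured by bioluminometer as % of compound-free control. Tetracycline reference.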

[16] = system: DU-145; assay: Growth inhibition of human DU145 cells after 48 hrs by SRB assay; conditions: DU-145, 48 h; method in brief: as §3
[17] = system: MDA-MB-435; assay: Cytotoxicity against human MDA-MB-435 cells assessed as cell growth at 10^-5 M after 48 hrs by SRB assay; conditions: MDA-MB-435, 48 h, read-out: Activity; method in brief: as §1
[18] = system: ACHN; assay: Growth inhibition of human ACHN cells after 48 hrs by SRB assay; method in brief: as §3
[19] = system: Photobacterium leiognathi; assay: Antibacterial activity against Photobacterium leiognathi Sh1 assessed as inhibition of bacterial luminescence at 0.1 mg/mL after 10 mins by bioluminometry-based acute action test; parameters: scale not given: the % may be the effect or the level left; method in brief: as §5
[20] = system: RPMI-8226; assay: Cytotoxicity against human RPMI8226 cells assessed as cell growth at 10^-5 M after 48 hrs by SRB assay; conditions: RPMI-8226, 48 h, read-out: Activity; method in brief: as §2
[21] = system: Yamadazyma tenuis; assay: Antifungal activity against Candida tenuis assessed as zone of inhibition at 0.5 mg/mL after 48 to 72 hrs by stiff-plate agar-diffusion method; conditions: read-out: DIZ
[22] = system: UO-31; assay: Cytotoxicity against human UO31 cells assessed as cell growth at 10^-5 M after 48 hrs by SRB assay; conditions: UO-31, 48 h, read-out: Activity; method in brief: as §2
[23] = system: IGROV-1; assay: Growth inhibition of human IGROV1 cells after 48 hrs by SRB assay; conditions: IGROV-1, 48 h; method in brief: as §3
[24] = system: SNB-19; assay: Growth inhibition of human SNB19 cells after 48 hrs by SRB assay; conditions: SNB-19, 48 h; method in brief: as §4
[25] = system: M14; assay: Cytotoxicity against human M14 cells assessed as cell growth at 10^-5 M after 48 hrs by SRB assay; conditions: M14, 48 h, read-out: Activity; method in brief: as §1
[26] = system: NCI-H23; assay: Cytotoxicity against human NCI-H23 cells assessed as cell growth at 10^-5 M after 48 hrs by SRB assay; conditions: NCI-H23, 48 h, read-out: Activity; method in brief: as §2
[27] = system: CAKI-1; assay: Cytotoxicity against human Caki1 cells assessed as cell growth at 10^-5 M after 48 hrs by SRB assay; conditions: CAKI-1, 48 h, read-out: Activity; method in brief: as §1
[28] = system: RXF 393; assay: Cytotoxicity against human RXF393 cells assessed as cell growth at 10^-5 M after 48 hrs by SRB assay; conditions: RXF 393, 48 h, read-out: Activity; method in brief: as §2
[29] = system: UACC-62; assay: Growth inhibition of human UACC62 cells after 48 hrs by SRB assay; conditions: UACC-62, 48 h; method in brief: as §4
[30] = read-out: pLC50 (the source's name) (converted)

Compound: CCC1C2CCC(C2)C1NC(=O)CSc1nc2ccccc2c2nc(=O)c(-c3ccc(OC)cc3)nn12 (centres undefined)
- growth at 10 µM [1]: 39.2%
- growth at 10 µM [2]: 68.7%
- growth at 10 µM [3]: 25.6%
- GI50 [4]: 3.89 µM
- CC50 [4, 30]: > 50.1 µM
- TGI ([4]; read-out: pTGI (converted)): 24.5 µM
- growth at 10 µM [5]: 48.2%
- growth at 10 µM [6]: 7.67%
- growth at 10 µM [7]: 55.1%
- growth at 10 µM [8]: 53.1%
- GI50 [9]: 1.35 µM
- CC50 [9, 30]: > 50.1 µM
- TGI ([9]; read-out: pTGI (converted)): 7.41 µM
- GI50 [10]: 0.977 µM
- CC50 [10, 30]: 25.7 µM
- TGI ([10]; read-out: pTGI (converted)): 3.98 µM
- GI50 [11]: 3.89 µM
- CC50 [11, 30]: > 50.1 µM
- TGI ([11]; read-out: pTGI (converted)): 20 µM
- growth at 10 µM [12]: 57.8%
- zone of inhibition at 100 µg/mL [13]: 0 mm
- GI50 [14]: 3.09 µM
- CC50 [14, 30]: > 50.1 µM
- TGI ([14]; read-out: pTGI (converted)): 20.9 µM
- Activity [15]: 90.9%
- GI50 [16]: 3.16 µM
- CC50 [16, 30]: > 50.1 µM
- TGI ([16]; read-out: pTGI (converted)): 37.2 µM
- growth at 10 µM [17]: 58.6%
- GI50 [18]: 1.91 µM
- CC50 [18, 30]: > 50.1 µM
- TGI ([18]; read-out: pTGI): > 50.1 µM
- Activity [19]: 84%
- growth at 10 µM [20]: 47.4%
- zone of inhibition at 500 µg/mL [21]: 0 mm
- growth at 10 µM [22]: -12.7%
- GI50 [23]: 2.69 µM
- CC50 [23, 30]: > 50.1 µM
- TGI ([23]; read-out: pTGI (converted)): 36.3 µM
- GI50 [24]: 3.47 µM
- CC50 [24, 30]: > 50.1 µM
- TGI ([24]; read-out: pTGI (converted)): 22.4 µM
- growth at 10 µM [25]: 44.2%
- growth at 10 µM [26]: 62.8%
- growth at 10 µM [27]: 36.1%
- growth at 10 µM [28]: 9.46%
- GI50 [29]: 3.55 µM
- CC50 [29, 30]: > 50.1 µM
- TGI ([29]; read-out: pTGI (converted)): 26.3 µM
